Laboratory results taken from paper PMC7245055 (Chemical biology & drug design, 2019).
≈ marks a conversion by molar mass, not a printed value. Entries after “also recorded” stand apart in the source; their conditions may differ.

Columns and labels:
INS-1 β-cells [1] = experiment: INS-1 β-cell viability against tunicamycin; type: cell-based, rat; details: INS-1 cells, Tm
Outline: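 Rat INS-1 cells in RPMI 1640 with 10% FBS were seeded at 5 × 10^3 cells/well and held 24 h at 37 °C. Test compound was added as ten 2-fold serial titration points, then tunicamycin at 0.15 μg/mL final, for 72 h co-treatment. Viability was read as CellTiter-Glo luminescence (ATP) after 10 min. Maximum activity is % rescue, with Tm alone set as 0% and DMSO without Tm as 100%. EC50 was derived by curve fitting. Run in triplicate.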

[2] = Thermodynamic turbidimetric aqueous solubility assay; type: physicochemical; details: for solubility: pure water with 1% DMSO, 37 °C, water, kinetic from dmso stock; for aqueous solubility (in words): turbidity at 620 nm in H2O
Outline: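 DMSO solutions of test compound were serially diluted from 40 mM to 0.1 mM. Each was diluted 2 μL into ~198 μL pure water and shaken on a rotary shaker at 37 °C for 1–2 h to reach equilibrium solubility. Turbidity was measured as absorbance at 620 nm. Triplicate wells, reported as means ± SD.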

INS-1 β cells [3] = experiment: INS-1 cell viability against thapsigargin; type: cell-based, rat; details: TG 18 nM, 72 h, CellTiter-Glo
Outline: (§1)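 INS-1 cells were plated in RPMI 1640 with 10% FBS at 5 × 10^3 cells/well and held 24 h at 37 °C. Test compound was pin-transferred, then stressor was added in medium: TG 18 nM or BFA 0.2 μg/mL. After 72 h the medium was removed and CellTiter-Glo (intracellular ATP) added; luminescence was read after 10 min. DMSO without stressor was normalized as 1. Data are means of 3 replicate wells, with 3 independent experiments.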

INS-1 β cells [4] = experiment: INS-1 cell viability against brefeldin A; type: cell-based, rat; details: BFA 0.2 μg/mL, 72 h, CellTiter-Glo
Outline: as §1

INS-1 β-cells [5] = details: cited from earlier work

| SMILES | β-cell protective activity (in words) (INS-1 β-cells [1]) | aqueous solubility (in words) [2] | also measured |
| --- | --- | --- | --- |
| Cc1c(Cl)cccc1C(=O)NC(Cc1ccc(O)cc1)C(=O)NCc1ccc(C(F)(F)F)cc1 (stereo not shown) [Compound 5q, 3-Chloro-N-(3-(4-hydroxyphenyl)-1-oxo-1-((4-(trifluoromethyl)benzyl)amino)propan-2-yl)-2-methylbenzamide] | significantly less or not active |  |  |
| Cc1ccc(C)c(CNC(=O)CNC(=O)c2cccc(Cl)c2C)c1 [Compound 5a, 3-Chloro-N-(2-((2,5-dimethylbenzyl)amino)-2-oxoethyl)-2-methylbenzamide] |  |  | solubility [2]: ~75 µM (≈ 25.9 µg/mL) |
| Cc1c(Cl)cccc1C(=O)NCC(=O)NCCc1ccc(O)cc1 [Compound 5f, 3-Chloro-N-(2-((4-hydroxyphenethyl)amino)-2-oxoethyl)-2-methylbenzamide] |  |  | solubility [2]: ~200 µM (≈ 69.4 µg/mL) |
| COc1cc(CNC(=O)CNC(=O)c2cccc(Cl)c2C)ccc1O [Compound 5h, 3-Chloro-N-(2-((4-hydroxy-3-methoxybenzyl)amino)-2-oxoethyl)-2-methylbenzamide] |  | improved water solubility compare to 1 |  |
| COc1cc(CNC(=O)CNC(=O)c2cccc(O)c2)ccc1O [Compound 5n, 3-Hydroxy-N-(2-((4-hydroxy-3-methoxybenzyl)amino)-2-oxoethyl)benzamide] | significantly compromised activity |  |  |
| COc1cc(C(=O)NCC(=O)NCc2ccc(C(F)(F)F)cc2)ccc1O [Compound 5o, 4-hydroxy-3-methoxy-N-(2-oxo-2-((4-(trifluoromethyl)benzyl)amino)ethyl)benzamide] | significantly compromised activity |  |  |
| Cc1c(Cl)cccc1C(=O)NC(C)C(=O)NCc1ccc(C(F)(F)F)cc1 (stereo not shown) [Compound 5p, 3-Chloro-2-methyl-N-(1-oxo-1-((4-(trifluoromethyl)benzyl)amino)propan-2-yl)benzamide] | significantly less or not active |  |  |
| O=C(CNC(=O)c1cccc(O)c1)NCc1ccc(C(F)(F)F)cc1 [Compound 5m, 3-Hydroxy-N-(2-oxo-2-((4-(trifluoromethyl)benzyl)amino)ethyl)benzamide] |  |  | reduction in viability of INS-1 cells treated with TG (INS-1 β cells [3]): significantly reversed; reduction in viability of INS-1 cells treated with BFA (INS-1 β cells [4]): significantly reversed |
| Cc1c(Cl)cccc1C(=O)NCC(=O)NCc1ccc(C(F)(F)F)cc1 [Compound 5g, 3-Chloro-2-methyl-N-(2-oxo-2-((4-(trifluoromethyl)benzyl)amino)ethyl)benzamide] |  | improved water solubility compare to 1 |  |
| Cc1ccc(C)c(NC(=O)c2nnn(-c3cccc(Cl)c3C)c2C)c1 [Compound 1, 1-(3-chloro-2-methylphenyl)-N-(2,5-dimethylphenyl)-5-methyl-1H-1,2,3-triazole-4-carboxamide, reference compound] |  | poor aqueous solubility; also recorded: limited aqueous solubility; also recorded: aqueous insolubility | concentration at which β cell protective activity is exhibited (INS-1 β-cells [5]; narrow range of doses): 5~10 μM; maximal activity (INS-1 β-cells [5]; protection of β cells against ER stress): 97% |
